pIC50, pKi: −log10 of the molar value. Where “and” joins values, the source holds several entries; their conditions need not be identical. Equal values may be shown once.
Columns and labels:
[1] = Total clearance in rat at 10 mg/kg, iv; assay type: ADME, organism-based; set-up: dose 10 mg/kg, route intravenous; conditions: in vivo
Procedure, shortened: (§1)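 Pharmacokinetics in fasted rat, dog and monkey, n = 3 per species. The compound was dosed at 10 mg/mL in PEG400/water (1:1, v/v). Doses were 10 mg/kg iv and po in rat, 2 mg/kg iv and po in dog, and 10 mg/kg iv and po in monkey. Clearance, Vdss, MRT and Tmax were derived from plasma profiles; oral bioavailability came from the po and iv data.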

[2] = target: Amine oxidase [flavin-containing] A (Rattus norvegicus, UniProt P21396); test: Inhibition of rat MAO-A at 10 uM
[3] = Cmax in dog at 2 mg/kg, po; assay type: ADME, organism-based, Canis lupus familiaris; set-up: dose 2 mg/kg, route oral; conditions: in vivo
Procedure, shortened: (§2)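 Fasted animals, n = 3 per species (rat, dog, monkey). Compound was dosed iv or po in a vehicle of 10 mg/mL in PEG400/water (1:1, v/v). Parameters reported were CLtotal, Vdss, t1/2, MRT, Cmax, Tmax and oral bioavailability.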

[4] = target: Prothrombin (Homo sapiens, UniProt P00734); test: Inhibition of human Thrombin
[5] = […] residence time in monkey at 10 mg/kg, iv; assay type: ADME, organism-based, Macaca mulatta; set-up: dose 10 mg/kg, route intravenous; conditions: rhesus monkey, in vivo; procedure, shortened: as §1
[6] = Half life in rat at 10 mg/kg, iv; assay type: ADME, organism-based; set-up: dose 10 mg/kg, route intravenous; conditions: in vivo; procedure, shortened: as §2
[7] = target: T1, Cytochrome P450 2C19 (Homo sapiens, UniProt P33261); test: Inhibition of CYP2C19; assay type: ADME
[8] = Volume of distribution in steady state in rat at 10 mg/kg, iv; assay type: ADME, organism-based; set-up: dose 10 mg/kg, route intravenous; conditions: in vivo, read-out: Vdss; procedure, shortened: as §1
[9] = Half life in monkey at 10 mg/kg, iv; assay type: ADME, organism-based, Macaca mulatta; set-up: dose 10 mg/kg, route intravenous; conditions: rhesus monkey, in vivo; procedure, shortened: as §2
[10] = Tmax in rat at 10 mg/kg, po; assay type: ADME, organism-based; set-up: dose 10 mg/kg, route oral; conditions: in vivo; procedure, shortened: as §1
[11] = […] residence time in rat at 10 mg/kg, iv; assay type: ADME, organism-based; set-up: dose 10 mg/kg, route intravenous; conditions: in vivo; procedure, shortened: as §1
[12] = target: Amine oxidase [flavin-containing] B (Rattus norvegicus, UniProt P19643); test: Inhibition of rat MAO-B at 10 uM
[13] = target: T2, Cytochrome P450 3A4 (Homo sapiens, UniProt P08684); test: Inhibition of CYP3A4 using BFC as a substrate; assay type: ADME
[14] = target: T3, Cytochrome P450 2C9 (Homo sapiens, UniProt P11712); test: Inhibition of CYP2C9; assay type: ADME
[15] = Oral bioavailability in dog at 2 mg/kg; assay type: ADME, organism-based, Canis lupus familiaris; conditions: in vivo; procedure, shortened: as §1
[16] = Total clearance in monkey at 10 mg/kg, iv; assay type: ADME, organism-based, Macaca mulatta; set-up: dose 10 mg/kg, route intravenous; conditions: rhesus monkey, in vivo; procedure, shortened: as §1
[17] = Half life in dog at 2 mg/kg, iv; assay type: ADME, organism-based, Canis lupus familiaris; set-up: dose 2 mg/kg, route intravenous; conditions: in vivo; procedure, shortened: as §2
[18] = target: T4, Voltage-gated L-type calcium channel (Rattus norvegicus, UniProt P22002+Q02485+P27732); test: Inhibition of rat L type calcium channel at verapamil site at 10 uM
[19] = target: Vitamin K-dependent protein C (Homo sapiens, UniProt P04070); test: Inhibition of human Activated protein C
[20] = Oral bioavailability in monkey at 10 mg/kg; assay type: ADME, organism-based, Macaca mulatta; conditions: rhesus monkey, in vivo; procedure, shortened: as §1
[21] = target: T2, Cytochrome P450 3A4; test: Inhibition of CYP3A4 using BZR as substrate; assay type: ADME
[22] = Oral bioavailability in rat at 10 mg/kg; assay type: ADME, organism-based; conditions: in vivo; procedure, shortened: as §1
[23] = Cmax in rat at 10 mg/kg, po; assay type: ADME, organism-based; set-up: dose 10 mg/kg, route oral; conditions: in vivo; procedure, shortened: as §2
[24] = […] residence time in dog at 2 mg/kg, iv; assay type: ADME, organism-based, Canis lupus familiaris; set-up: dose 2 mg/kg, route intravenous; conditions: in vivo; procedure, shortened: as §1
[25] = Volume of distribution in steady state in monkey at 10 mg/kg, iv; assay type: ADME, organism-based, Macaca mulatta; set-up: dose 10 mg/kg, route intravenous; conditions: rhesus monkey, in vivo, read-out: Vdss; procedure, shortened: as §1
[26] = Tmax in monkey at 10 mg/kg, po; assay type: ADME, organism-based, Macaca mulatta; set-up: dose 10 mg/kg, route oral; conditions: rhesus monkey, in vivo; procedure, shortened: as §1
[27] = target: T5, Cytochrome P450 2D6 (Homo sapiens, UniProt P10635); test: Inhibition of CYP2D6 by HHA assay; assay type: ADME
[28] = target: Tissue-type plasminogen activator (Homo sapiens, UniProt P00750); test: Inhibition of human t-PA
[29] = target: Cytochrome P450 1A2 (Homo sapiens, UniProt P05177); test: Inhibition of CYP1A2; assay type: ADME
[30] = target: Urokinase-type plasminogen activator (Homo sapiens, UniProt P00749); test: Inhibition of human u-PA
[31] = target: Plasminogen (Homo sapiens, UniProt P00747); test: Inhibition of human plasmin
[32] = target: Voltage-gated inwardly rectifying potassium channel KCNH2 (Homo sapiens, UniProt Q12809); test: Inhibition of human ERG
[33] = target: T3, Cytochrome P450 2C9; test: Inhibition of CYP2C9 by HHA assay; assay type: ADME
[34] = Tmax in dog at 2 mg/kg, po; assay type: ADME, organism-based, Canis lupus familiaris; set-up: dose 2 mg/kg, route oral; conditions: in vivo; procedure, shortened: as §1
[35] = Volume of distribution in steady state in dog at 2 mg/kg, iv; assay type: ADME, organism-based, Canis lupus familiaris; set-up: dose 2 mg/kg, route intravenous; conditions: in vivo, read-out: Vdss; procedure, shortened: as §1
[36] = target: T1, Cytochrome P450 2C19; test: Inhibition of CYP2C19 by HHA assay; assay type: ADME
[37] = target: T4, Voltage-gated L-type calcium channel; test: Inhibition of rat L type calcium channel at DHP site at 10 uM
[38] = Cmax in monkey at 10 mg/kg, po; assay type: ADME, organism-based, Macaca mulatta; set-up: dose 10 mg/kg, route oral; conditions: rhesus monkey, in vivo; procedure, shortened: as §2
[39] = target: T2, Cytochrome P450 3A4; test: Inhibition of CYP3A4 by HHA assay; assay type: ADME
[40] = Total clearance in dog at 2 mg/kg, iv; assay type: ADME, organism-based, Canis lupus familiaris; set-up: dose 2 mg/kg, route intravenous; conditions: in vivo; procedure, shortened: as §1
[41] = Plasma protein binding in Sprague-Dawley rat plasma at 30 mg/kg, id; assay type: ADME, organism-based; set-up: dose 30 mg/kg, route intraduodenal; conditions: read-out: PPB (converted)
[42] = target: Nuclear receptor subfamily 1 group I member 2 (Homo sapiens, UniProt O75469); test: Inhibition of PXR
[43] = target: T5, Cytochrome P450 2D6; test: Inhibition of CYP2D6; assay type: ADME

T1 sequence (P33261 whole entry): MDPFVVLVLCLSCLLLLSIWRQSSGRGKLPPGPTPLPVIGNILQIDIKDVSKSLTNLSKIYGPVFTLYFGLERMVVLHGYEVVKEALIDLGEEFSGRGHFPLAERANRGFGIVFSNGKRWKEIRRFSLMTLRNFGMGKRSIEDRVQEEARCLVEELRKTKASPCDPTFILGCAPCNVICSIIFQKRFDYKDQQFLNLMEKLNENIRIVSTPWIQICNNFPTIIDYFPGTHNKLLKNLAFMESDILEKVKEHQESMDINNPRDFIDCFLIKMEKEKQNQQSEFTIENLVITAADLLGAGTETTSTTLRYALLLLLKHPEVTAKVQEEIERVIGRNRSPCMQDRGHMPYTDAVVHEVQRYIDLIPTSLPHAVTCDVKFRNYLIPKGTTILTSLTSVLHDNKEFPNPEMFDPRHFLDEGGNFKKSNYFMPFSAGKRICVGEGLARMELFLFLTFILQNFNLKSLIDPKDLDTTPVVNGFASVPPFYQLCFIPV
T3 sequence (P11712 whole entry): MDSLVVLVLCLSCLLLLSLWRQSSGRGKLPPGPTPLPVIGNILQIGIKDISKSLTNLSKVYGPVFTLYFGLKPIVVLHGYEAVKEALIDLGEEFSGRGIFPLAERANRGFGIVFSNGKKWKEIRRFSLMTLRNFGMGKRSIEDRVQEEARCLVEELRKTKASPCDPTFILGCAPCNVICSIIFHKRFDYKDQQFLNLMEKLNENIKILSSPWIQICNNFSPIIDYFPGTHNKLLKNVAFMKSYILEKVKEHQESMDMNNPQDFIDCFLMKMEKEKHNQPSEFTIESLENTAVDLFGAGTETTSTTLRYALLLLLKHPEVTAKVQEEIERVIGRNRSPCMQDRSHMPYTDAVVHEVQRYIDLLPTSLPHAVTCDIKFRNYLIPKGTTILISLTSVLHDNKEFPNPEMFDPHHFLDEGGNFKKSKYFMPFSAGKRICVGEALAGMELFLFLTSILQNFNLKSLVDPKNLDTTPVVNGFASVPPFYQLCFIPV
T2 sequence (P08684 whole entry): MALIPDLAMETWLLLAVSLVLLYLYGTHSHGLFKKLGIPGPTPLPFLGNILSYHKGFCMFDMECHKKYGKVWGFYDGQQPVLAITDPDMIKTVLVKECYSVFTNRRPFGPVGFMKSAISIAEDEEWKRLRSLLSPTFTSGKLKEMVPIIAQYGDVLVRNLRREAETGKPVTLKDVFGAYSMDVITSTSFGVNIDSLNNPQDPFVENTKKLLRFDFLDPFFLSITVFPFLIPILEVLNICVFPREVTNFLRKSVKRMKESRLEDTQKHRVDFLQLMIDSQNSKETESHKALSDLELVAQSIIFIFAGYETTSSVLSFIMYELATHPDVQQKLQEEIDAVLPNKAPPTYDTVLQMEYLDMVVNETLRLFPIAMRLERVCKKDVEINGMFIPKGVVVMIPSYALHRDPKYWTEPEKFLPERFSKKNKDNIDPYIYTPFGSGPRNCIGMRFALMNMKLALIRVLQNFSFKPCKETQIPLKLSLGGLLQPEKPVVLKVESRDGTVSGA
T5 sequence (P10635 whole entry): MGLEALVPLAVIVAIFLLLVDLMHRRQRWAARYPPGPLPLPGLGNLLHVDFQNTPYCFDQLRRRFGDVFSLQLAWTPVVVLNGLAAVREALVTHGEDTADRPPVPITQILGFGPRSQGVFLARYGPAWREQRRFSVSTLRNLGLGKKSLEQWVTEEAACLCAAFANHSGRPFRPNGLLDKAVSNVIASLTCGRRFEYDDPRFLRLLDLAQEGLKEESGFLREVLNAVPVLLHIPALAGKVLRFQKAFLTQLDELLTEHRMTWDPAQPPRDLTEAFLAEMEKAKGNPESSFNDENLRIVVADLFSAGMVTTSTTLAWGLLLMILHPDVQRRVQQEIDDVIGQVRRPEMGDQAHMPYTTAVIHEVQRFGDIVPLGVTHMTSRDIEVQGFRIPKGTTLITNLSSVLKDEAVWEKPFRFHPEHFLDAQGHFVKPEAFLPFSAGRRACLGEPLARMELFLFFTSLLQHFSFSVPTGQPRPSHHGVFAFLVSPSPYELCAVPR
Sequence of Tissue-type plasminogen activator (P00750 whole entry): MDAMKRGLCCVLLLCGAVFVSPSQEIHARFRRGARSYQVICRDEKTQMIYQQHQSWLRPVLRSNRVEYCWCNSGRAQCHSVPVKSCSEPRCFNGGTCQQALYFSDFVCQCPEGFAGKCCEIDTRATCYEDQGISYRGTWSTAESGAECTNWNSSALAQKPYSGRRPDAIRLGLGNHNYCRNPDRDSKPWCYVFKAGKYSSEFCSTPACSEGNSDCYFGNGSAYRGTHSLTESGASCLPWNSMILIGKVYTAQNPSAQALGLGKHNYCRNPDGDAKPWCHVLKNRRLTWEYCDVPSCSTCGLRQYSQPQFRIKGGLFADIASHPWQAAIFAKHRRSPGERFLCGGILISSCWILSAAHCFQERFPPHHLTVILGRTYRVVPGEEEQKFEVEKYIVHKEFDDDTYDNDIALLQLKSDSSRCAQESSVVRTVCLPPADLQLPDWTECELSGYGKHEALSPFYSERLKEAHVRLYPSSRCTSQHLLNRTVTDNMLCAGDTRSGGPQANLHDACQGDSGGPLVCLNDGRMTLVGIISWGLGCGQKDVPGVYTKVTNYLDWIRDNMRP
Sequence of Amine oxidase [flavin-containing] A (P21396 whole entry): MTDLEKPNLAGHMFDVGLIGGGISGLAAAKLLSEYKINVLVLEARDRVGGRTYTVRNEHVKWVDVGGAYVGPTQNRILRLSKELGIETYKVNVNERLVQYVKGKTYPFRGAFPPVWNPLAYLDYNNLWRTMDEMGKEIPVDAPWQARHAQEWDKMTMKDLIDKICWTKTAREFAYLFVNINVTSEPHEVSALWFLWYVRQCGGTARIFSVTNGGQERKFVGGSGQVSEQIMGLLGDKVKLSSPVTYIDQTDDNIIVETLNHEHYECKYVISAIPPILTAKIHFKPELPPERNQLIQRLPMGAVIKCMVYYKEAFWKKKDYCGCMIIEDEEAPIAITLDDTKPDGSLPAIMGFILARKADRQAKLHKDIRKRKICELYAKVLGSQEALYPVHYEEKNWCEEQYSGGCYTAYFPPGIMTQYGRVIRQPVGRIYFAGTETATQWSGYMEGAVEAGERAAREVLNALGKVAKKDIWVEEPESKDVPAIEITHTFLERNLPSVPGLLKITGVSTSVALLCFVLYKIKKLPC
Sequence of Nuclear receptor subfamily 1 group I member 2 (O75469 whole entry): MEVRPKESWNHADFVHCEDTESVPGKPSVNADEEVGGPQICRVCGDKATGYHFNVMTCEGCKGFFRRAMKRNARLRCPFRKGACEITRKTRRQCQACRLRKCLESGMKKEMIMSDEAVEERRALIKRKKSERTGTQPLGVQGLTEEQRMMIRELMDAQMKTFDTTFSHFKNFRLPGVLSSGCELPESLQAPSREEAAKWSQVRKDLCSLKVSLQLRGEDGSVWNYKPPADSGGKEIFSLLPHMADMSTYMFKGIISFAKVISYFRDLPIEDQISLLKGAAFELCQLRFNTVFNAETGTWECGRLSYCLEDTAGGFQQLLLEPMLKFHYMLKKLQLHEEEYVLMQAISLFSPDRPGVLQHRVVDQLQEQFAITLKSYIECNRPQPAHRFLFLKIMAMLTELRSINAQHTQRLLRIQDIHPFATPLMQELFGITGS
Sequence of Voltage-gated inwardly rectifying potassium channel KCNH2 (Q12809 whole entry): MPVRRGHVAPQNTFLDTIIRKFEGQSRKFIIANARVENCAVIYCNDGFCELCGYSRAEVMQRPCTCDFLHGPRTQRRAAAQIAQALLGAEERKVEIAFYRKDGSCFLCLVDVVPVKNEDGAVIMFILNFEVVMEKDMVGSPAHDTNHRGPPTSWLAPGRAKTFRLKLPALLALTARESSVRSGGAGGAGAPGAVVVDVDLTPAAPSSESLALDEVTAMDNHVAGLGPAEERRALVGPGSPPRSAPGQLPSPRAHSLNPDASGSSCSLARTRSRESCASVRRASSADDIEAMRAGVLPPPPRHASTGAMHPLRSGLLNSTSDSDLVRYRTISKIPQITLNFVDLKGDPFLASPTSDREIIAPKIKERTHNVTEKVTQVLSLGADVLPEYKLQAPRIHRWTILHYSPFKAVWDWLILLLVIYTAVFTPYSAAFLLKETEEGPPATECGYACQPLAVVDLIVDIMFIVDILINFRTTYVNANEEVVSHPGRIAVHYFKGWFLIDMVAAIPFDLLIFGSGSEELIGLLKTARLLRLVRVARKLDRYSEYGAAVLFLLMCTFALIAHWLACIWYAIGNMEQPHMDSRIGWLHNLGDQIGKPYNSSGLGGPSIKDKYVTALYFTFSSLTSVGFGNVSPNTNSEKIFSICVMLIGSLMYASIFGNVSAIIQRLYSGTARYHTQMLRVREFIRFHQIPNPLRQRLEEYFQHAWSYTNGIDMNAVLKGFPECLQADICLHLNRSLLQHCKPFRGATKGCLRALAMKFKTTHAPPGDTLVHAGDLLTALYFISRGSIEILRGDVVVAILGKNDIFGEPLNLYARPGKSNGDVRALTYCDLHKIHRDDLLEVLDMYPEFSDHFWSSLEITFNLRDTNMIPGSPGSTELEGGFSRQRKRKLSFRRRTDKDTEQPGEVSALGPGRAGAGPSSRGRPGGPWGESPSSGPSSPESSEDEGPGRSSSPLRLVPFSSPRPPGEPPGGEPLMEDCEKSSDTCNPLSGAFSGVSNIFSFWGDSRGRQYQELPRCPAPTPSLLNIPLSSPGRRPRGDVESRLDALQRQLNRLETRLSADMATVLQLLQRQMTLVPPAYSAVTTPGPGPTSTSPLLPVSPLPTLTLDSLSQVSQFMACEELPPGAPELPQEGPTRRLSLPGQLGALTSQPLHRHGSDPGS

Structure (SMILES): Cc1cc2cc(N=C(NC(=O)c3ccc(C(=O)N(C)C)nc3)N[C@H]3CCCCN(CC(=O)N4CCCC4)C3=O)ccc2o1
- clearance [1]: 27 mL/min/kg
- Activity [2]: Not Active
- Cmax [3]: 2800 ng/mL
- pKi [4]: 5.64
- MRT [5]: 4 h
- half-life [6]: 1.6 h
- pIC50 [7]: 4.29 and 4.40
- Vd [8]: 3.3 L/kg
- half-life [9]: 14 h
- Tmax [10]: 0.6 h
- MRT [11]: 2 h
- Activity [12]: Not Active
- pIC50 [13]: 4.41
- pIC50 [14]: 4.37 and < 4.40
- bioavailability [15]: 77%
- clearance [16]: 11 mL/min/kg
- half-life [17]: 8.6 h
- Activity [18]: Not Active
- pKi [19]: < 4.74
- bioavailability [20]: 28%
- pIC50 [21]: < 4.40
- bioavailability [22]: 55%
- Cmax [23]: 2200 ng/mL
- MRT [24]: 9 h
- Vd [25]: 2.3 L/kg
- Tmax [26]: 1.8 h
- pIC50 [27]: < 3.70
- pKi [28]: 6.18
- pIC50 [29]: < 4.40
- pKi [30]: < 5.11
- pKi [31]: < 4.80
- Activity [32]: Not Active
- pIC50 [33]: < 3.70
- Tmax [34]: 1.3 h
- Vd [35]: 0.96 L/kg
- pIC50 [36]: < 3.70
- Activity [37]: Not Active
- Cmax [38]: 2100 ng/mL
- pIC50 [39]: < 3.70
- clearance [40]: 1.9 mL/min/kg
- fraction unbound [41]: 0.28
- Activity [42]: Not Active
- pIC50 [43]: < 4.40

— ChEMBL document CHEMBL1156750 (Bioorg Med Chem Lett, 2009)
